This experiment addresses T1, Galectin-8 (Homo sapiens, UniProt O00214).
T1 sequence (O00214 whole entry): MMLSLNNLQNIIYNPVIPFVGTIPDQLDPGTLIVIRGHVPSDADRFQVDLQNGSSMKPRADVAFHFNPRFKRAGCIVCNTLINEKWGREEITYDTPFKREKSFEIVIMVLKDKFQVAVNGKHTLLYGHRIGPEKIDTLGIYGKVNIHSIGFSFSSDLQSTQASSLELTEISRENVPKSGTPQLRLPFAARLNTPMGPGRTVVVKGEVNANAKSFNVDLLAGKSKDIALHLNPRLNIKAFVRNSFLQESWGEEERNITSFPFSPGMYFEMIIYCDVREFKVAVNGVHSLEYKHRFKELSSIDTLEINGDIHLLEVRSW
Put plainly: Binding affinity to N-terminal domain of human galectin-8 (8-154 residues) by ITC assay. The procedure, abridged:
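Untagged galectin-8N (residues 8-154) was expressed in bacteria (IPTG induction 4 h, room temperature) and purified on lactosyl-Sepharose at 4 °C. Protein and ligand were in 20 mM Tris pH 7.5, 100 mM NaCl, 4 mM BME, 5% DMSO and degassed. Ligand (0.5 or 1 mM) was titrated into 100 µM protein over 20-25 × 2.5 µl injections, 150 s apart, at 298 K. Blank-corrected data were fitted to an independent-site model for Kd.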

`OC[C@H]1O[C@@H](O[C@H]2[C@H](O)[C@@H](O)[C@H](O)O[C@@H]2CO)[C@H](O)[C@@H](O)[C@H]1O` [Lactose, anhydrous] registered a Kd of 37.9 µM.

The term Kd denotes a measure of binding affinity in units of concentration. Low readings indicate higher affinity, high ones lower affinity.

(Values after BindingDB's records for PubMed 32809817 (Griffith University, 2020).)
